Several values for one entry are separate records, joined by “and”; a condition that tells them apart may be missing. Identical values can stand only once.

Test [1] has as its target T1, Adrenergic receptor alpha-2 (Homo sapiens, UniProt P08913+P18825+P18089).
T1 sequence (P08913 whole entry): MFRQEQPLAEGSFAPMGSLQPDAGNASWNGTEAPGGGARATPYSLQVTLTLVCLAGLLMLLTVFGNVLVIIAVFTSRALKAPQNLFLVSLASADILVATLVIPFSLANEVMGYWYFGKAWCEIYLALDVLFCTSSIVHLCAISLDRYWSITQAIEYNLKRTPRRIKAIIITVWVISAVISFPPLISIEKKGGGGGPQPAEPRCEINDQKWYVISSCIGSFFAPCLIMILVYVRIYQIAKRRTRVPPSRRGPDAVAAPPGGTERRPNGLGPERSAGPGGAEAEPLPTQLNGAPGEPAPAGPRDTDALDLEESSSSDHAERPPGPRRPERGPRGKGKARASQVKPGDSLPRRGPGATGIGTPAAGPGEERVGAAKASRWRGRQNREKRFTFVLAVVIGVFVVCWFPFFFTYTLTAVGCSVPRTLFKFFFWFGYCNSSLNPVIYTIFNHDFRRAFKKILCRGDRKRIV
T1 sequence (P18825 whole entry): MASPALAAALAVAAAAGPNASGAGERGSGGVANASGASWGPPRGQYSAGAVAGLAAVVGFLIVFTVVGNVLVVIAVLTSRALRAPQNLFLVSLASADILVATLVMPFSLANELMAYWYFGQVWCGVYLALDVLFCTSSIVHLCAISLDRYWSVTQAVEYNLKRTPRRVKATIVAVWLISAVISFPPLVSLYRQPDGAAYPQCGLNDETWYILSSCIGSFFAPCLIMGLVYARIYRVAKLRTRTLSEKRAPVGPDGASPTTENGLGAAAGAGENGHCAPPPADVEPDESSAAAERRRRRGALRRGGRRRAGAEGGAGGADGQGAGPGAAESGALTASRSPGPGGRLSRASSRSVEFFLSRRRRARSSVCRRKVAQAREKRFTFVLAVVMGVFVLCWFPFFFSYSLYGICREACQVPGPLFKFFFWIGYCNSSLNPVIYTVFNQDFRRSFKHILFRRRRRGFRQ
T1 sequence (P18089 whole entry): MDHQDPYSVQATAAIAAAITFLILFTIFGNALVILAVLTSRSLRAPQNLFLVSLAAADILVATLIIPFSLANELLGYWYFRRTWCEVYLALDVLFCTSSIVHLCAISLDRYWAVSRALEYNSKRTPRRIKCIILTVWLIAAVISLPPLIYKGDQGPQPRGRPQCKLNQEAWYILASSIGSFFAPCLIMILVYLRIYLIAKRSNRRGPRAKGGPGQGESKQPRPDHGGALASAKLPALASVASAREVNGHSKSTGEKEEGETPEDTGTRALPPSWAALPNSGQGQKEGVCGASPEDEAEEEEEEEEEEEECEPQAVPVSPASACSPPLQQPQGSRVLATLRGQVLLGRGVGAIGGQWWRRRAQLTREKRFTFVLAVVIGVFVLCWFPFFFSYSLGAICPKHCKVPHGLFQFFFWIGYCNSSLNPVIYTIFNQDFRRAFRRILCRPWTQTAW
Put plainly: Inhibition of alpha-2-adrenergic receptor. In kind it is protein assay.

Test [2] addresses 5-hydroxytryptamine receptor 1D (Rattus norvegicus, UniProt P28565). Put plainly: Inhibition of rat hydroxytryptamine 1D receptor.
The subject of test [3] is Rattus norvegicus. Put plainly: Dose required to inhibit ultrasonic vocalisation on subcutaneous administered. It counts as functional. The settings on record: sc, read-out: ID50 (the source's name). In short, it runs like this:
(§1)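 Rat ultrasonic vocalization test. In a priming session, up to 10 grid-floor shocks were given (1.8 mA, 0.3 s, 20 s apart). Rats not vocalizing on three consecutive trials were excluded. Next day, rats were tested 2 h after dosing: five shocks, then vocalization duration recorded over 3 min. ID50 (dose for half-maximal inhibition) came from dose–response curves.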

Test [4] addresses T2, 5-hydroxytryptamine receptor 2C (Rattus norvegicus, UniProt P08909).
T2 sequence (P08909 whole entry): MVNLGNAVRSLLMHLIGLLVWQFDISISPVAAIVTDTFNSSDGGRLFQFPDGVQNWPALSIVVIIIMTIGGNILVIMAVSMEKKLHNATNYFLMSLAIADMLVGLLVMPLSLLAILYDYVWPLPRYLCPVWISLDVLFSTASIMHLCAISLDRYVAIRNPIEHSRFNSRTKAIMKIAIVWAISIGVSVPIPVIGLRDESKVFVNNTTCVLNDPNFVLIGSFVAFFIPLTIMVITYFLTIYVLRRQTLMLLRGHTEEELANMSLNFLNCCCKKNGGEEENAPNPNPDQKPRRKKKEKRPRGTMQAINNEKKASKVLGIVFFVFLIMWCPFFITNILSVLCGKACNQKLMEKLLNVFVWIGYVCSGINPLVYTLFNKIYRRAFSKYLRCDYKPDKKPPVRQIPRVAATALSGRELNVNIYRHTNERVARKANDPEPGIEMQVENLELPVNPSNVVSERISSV
Briefly: Inhibition of rat hydroxytryptamine 2C receptor.

Test [5] concerns the target 5-hydroxytryptamine receptor 2A (Rattus norvegicus, UniProt P14842). Briefly: Inhibition of rat hydroxytryptamine 2A receptor.
Test [6] is described as follows: Inhibition of histamine H2 receptor.
In test [7] the test system is Rattus norvegicus. Put plainly: Dose required to inhibit ultrasonic vocalisation on peroral administered. In kind it is functional. The settings on record: po, read-out: ID50 (the source's name). In short, it runs like this:
as §1

A further test deals with D(2) dopamine receptor (Rattus norvegicus, UniProt P61169). Briefly: Displacement of [3H]spiperone from dopamine D2 receptor of rat striatal membranes. In kind it is cell membranes, Membrane. The method in brief:
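IC50 from 5–10 compound concentrations, each in triplicate, taken as the concentration (nM) giving 50% inhibition of specific radioligand binding.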

Test [8] has as its target 5-hydroxytryptamine receptor 6 (Rattus norvegicus, UniProt P31388). Briefly: Inhibition of rat hydroxytryptamine 6 receptor.
The target of test [9] is 5-hydroxytryptamine receptor 4 (Rattus norvegicus, UniProt Q62758). Put plainly: Inhibition of rat hydroxytryptamine 4 receptor.
The target of test [10] is 5-hydroxytryptamine receptor 7 (Rattus norvegicus, UniProt P32305). Briefly: Inhibition of rat hydroxytryptamine 7 receptor.
Chain of 5-hydroxytryptamine receptor 7 (P32305 whole entry): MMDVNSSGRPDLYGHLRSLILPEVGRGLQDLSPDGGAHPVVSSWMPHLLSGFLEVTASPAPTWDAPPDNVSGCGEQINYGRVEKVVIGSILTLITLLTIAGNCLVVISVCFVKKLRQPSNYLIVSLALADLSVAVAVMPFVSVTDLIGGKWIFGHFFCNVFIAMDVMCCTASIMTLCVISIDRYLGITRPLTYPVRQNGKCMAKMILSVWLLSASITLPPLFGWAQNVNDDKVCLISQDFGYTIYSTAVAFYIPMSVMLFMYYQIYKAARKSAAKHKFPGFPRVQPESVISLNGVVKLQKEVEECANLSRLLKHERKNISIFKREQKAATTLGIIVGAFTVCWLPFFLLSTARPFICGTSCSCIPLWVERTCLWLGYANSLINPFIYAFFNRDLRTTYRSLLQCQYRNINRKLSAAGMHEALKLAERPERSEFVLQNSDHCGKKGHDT

Chain of D(2) dopamine receptor (P61169 whole entry): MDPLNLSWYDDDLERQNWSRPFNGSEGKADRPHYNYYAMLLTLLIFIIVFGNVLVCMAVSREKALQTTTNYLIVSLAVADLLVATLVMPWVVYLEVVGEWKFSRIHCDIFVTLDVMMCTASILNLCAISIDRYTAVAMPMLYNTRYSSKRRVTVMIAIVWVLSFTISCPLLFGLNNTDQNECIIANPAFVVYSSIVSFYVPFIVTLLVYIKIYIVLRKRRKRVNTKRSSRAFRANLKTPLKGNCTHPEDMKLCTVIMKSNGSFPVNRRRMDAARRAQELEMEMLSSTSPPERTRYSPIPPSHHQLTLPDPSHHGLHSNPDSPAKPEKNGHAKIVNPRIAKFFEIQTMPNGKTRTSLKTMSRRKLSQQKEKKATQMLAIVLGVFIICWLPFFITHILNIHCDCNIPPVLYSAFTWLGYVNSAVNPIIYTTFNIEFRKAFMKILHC
Chain of 5-hydroxytryptamine receptor 4 (Q62758 whole entry): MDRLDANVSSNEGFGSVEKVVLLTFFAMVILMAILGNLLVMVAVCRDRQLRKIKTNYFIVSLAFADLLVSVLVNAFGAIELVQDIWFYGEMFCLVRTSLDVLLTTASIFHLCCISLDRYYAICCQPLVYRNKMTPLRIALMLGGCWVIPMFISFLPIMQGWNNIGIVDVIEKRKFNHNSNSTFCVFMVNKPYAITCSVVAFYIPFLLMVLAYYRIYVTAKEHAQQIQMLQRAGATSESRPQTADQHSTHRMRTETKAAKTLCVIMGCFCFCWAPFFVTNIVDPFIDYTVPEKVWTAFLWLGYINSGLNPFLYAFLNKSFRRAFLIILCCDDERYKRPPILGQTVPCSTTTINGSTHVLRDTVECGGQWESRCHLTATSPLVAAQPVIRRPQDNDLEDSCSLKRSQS
Chain of 5-hydroxytryptamine receptor 1D (P28565 whole entry): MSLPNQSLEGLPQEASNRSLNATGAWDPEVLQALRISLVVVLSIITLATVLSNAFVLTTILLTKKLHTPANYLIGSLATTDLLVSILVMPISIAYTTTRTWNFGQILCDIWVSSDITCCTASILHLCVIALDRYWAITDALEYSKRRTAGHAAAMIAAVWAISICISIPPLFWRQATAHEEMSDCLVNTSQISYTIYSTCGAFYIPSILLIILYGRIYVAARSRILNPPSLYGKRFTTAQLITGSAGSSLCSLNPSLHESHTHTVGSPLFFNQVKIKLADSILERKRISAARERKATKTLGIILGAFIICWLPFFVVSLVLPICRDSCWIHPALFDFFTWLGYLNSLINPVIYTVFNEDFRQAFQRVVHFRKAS
Chain of 5-hydroxytryptamine receptor 6 (P31388 whole entry): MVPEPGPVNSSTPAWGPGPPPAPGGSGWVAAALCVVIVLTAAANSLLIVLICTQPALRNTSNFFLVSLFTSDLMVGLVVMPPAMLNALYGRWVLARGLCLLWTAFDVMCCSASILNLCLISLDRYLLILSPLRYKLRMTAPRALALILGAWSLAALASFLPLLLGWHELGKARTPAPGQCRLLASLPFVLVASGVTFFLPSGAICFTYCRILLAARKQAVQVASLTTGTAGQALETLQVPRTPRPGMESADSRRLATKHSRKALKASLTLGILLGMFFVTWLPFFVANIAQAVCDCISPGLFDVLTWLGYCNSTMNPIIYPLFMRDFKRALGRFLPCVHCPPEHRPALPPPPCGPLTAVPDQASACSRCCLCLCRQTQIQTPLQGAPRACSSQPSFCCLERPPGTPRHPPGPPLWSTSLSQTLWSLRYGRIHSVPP
Chain of 5-hydroxytryptamine receptor 2A (P14842 whole entry): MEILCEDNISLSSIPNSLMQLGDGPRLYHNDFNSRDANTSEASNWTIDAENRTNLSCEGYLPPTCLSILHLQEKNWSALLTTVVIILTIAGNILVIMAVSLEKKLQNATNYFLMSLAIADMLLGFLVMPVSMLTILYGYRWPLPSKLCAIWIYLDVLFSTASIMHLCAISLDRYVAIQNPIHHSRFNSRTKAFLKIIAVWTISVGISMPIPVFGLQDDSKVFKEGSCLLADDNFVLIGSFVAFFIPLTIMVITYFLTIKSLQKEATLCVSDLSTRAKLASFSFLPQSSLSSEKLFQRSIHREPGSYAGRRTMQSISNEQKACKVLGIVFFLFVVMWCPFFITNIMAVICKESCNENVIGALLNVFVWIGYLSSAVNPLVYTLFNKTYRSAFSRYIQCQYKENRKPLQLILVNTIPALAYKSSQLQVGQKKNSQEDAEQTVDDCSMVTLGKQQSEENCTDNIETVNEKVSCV

For the molecule `N#Cc1ccc2[nH]cc(CCCCN3CCN(c4ccc5oc(C(N)=O)cc5c4)CC3)c2c1` [VILAZODONE], the IC50 was 6 µM in test [1]; 4 µM in test [2]; 2 µM in test [4]; 1.51 µM in [5]; over 1 µM in [6]; 0.095 µM and 0.666 µM at D(2) dopamine receptor. Moreover, the results for the IC50 in test [8], in test [9] and in test [10] were 3 µM, 0.252 µM and 3.9 µM, respectively. Moreover, the figures for the ED50 with Rattus norvegicus [3] and with Rattus norvegicus [7] were 4 mg/kg and 13 mg/kg, respectively.

By IC50 is commonly meant the concentration at which inhibition is half-maximal. Read a low IC50 as higher potency.

The values are drawn from ChEMBL document CHEMBL1138747, “Synthesis and structure--activity relationship in a class of indolebutylpiperazines as dual 5-HT(1A) receptor agonists and serotonin reuptake inhibitors” (J Med Chem, 2004).
